Out of some 11,000 compounds screened, about 510 (4.6%) were called active. The full list was thinned out, with actives kept by preference. A number with no mark means an inactive call.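 Rule for the calls: active = inhibition of at least 40% at 10 µM in either of the two replicates; inactive = the rest.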
system: intestinal alkaline phosphatase [Mus musculus]; test: inhibitors of mouse IAP, confirmation, biochemical, luminescence, single concentration (AID 434971); details: purified mouse IAP, CDP-Star luminescence, 30 min; at 10 µM; active compounds read high;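 note: plate controls were DMSO wells with enzyme for no effect and buffer wells lacking enzyme for full effect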
Summary of the method: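 Test system: mouse IAP enzyme / Times: 30 min reaction at room temperature / Detection: luminescence / Controls: no-enzyme negative control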

| Structure (SMILES) | inhibition |
| --- | --- |
| O=C1NC(=O)N(Cc2ccco2)C(=O)/C1=C\c1ccc(-c2ccc(F)cc2)o1 | 83.5% (active) |
| Cc1cc(C)cc(NC(=S)NC2CC3CCCC(C2)N3Cc2cccs2)c1 (centres undefined) | -150% |
| COc1ccc(N2C(=O)/C(=C/c3ccco3)C(=O)NC2=S)cc1 | 43.2% (active) |
| O=C1NC(=O)N(Cc2ccco2)C(=O)/C1=C\c1cccn1CCOc1ccccc1 | 50.6% (active) |

From PubChem BioAssay AID434971 (Sanford-Burnham Center for Chemical Genomics, 2010)
